According to ChEMBL document CHEMBL1150208, “Production of anti-tumor-promoting iridoid glucosides in Genipa americana and its cell cultures” (J Nat Prod, 1991):

Columns and labels:
Format in all cases: cell-based
Raji [1] = assay: Inhibition of TPA-induced EBV-early antigen activation in human Raji cells assessed as EA activation at 1000 molar ratio after 48 hrs relative to TPA; conditions: human gammaherpesvirus 4
Procedure, shortened: (§1)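 EBV early antigen activation was induced in Raji cells with TPA (32 pmol) and n-butyrate. Test substance was dosed as a molar ratio to TPA in 0.25% phosphate buffer (pH 7.2) for 48 h. Activation is expressed as % of the TPA-only positive control (=100), reported as mean ± SD.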

Raji [2] = assay: Inhibition of TPA-induced EBV-early antigen activation in human Raji cells assessed as EA activation at 500 molar ratio after 48 hrs relative to TPA; conditions: human gammaherpesvirus 4; procedure, shortened: as §1
Raji [3] = assay: Inhibition of TPA-induced EBV-early antigen activation in human Raji cells assessed as EA activation at 10 molar ratio after 48 hrs relative to TPA; conditions: human gammaherpesvirus 4; procedure, shortened: as §1
Raji [4] = assay: Inhibition of TPA-induced EBV-early antigen activation in human Raji cells assessed as EA activation at 100 molar ratio after 48 hrs relative to TPA; conditions: human gammaherpesvirus 4; procedure, shortened: as §1
[5] = Cytotoxicity against human Raji cells assessed as cell viability at 1000 molar ratio after 48 hrs by trypan blue assay; conditions: read-out: Activity
Procedure, shortened: (§2)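 Raji cells were treated together with TPA (32 pmol), n-butyrate and test substance in 0.25% phosphate buffer solution (pH 7.2). Dose is expressed as molar ratio to TPA. After 48 h, cells were stained with Trypan Blue and surviving cells were counted to give viability %.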

[6] = Cytotoxicity against human Raji cells assessed as cell viability at 100 molar ratio after 48 hrs by trypan blue assay; conditions: read-out: Activity; procedure, shortened: as §2

| Compound | EA activation (% of TPA-only control) (Raji [1]) [%] | EA activation (% of TPA control) (Raji [2]) [%] | EBV-EA activation (% of TPA control) (Raji [3]) [%] | EA activation relative to TPA control (Raji [4]) [%] | viability at 48 h, 1000 molar ratio [5] [%] | viability at 48 h, 100 molar ratio [6] [%] |
| --- | --- | --- | --- | --- | --- | --- |
| COC(=O)C1=CO[C@@H](O[C@@H]2O[C@H](CO)[C@@H](O)[C@H](O)[C@H]2O)[C@@H]2C(CO)=CC[C@H]12 [GENIPOSIDE] | 62.4 | 91 | 100 | 100 | 80 |  |
| O=C(O)C1=CO[C@@H](O[C@@H]2O[C@H](CO)[C@@H](O)[C@H](O)[C@H]2O)[C@@H]2C(CO)=CC[C@H]12 [GENIPOSIDIC ACID] | 34.8 | 80.5 | 100 | 91.8 | 80 |  |
| O=CC1=CO[C@@H](O[C@@H]2O[C@H](CO)[C@@H](O)[C@H](O)[C@H]2O)[C@@H]2C(CO)=CC[C@H]12 [TARENNOSIDE] | 30.5 | 72.8 | 100 | 88.1 | 80 |  |
| COC(=O)C1=CO[C@@H](O)[C@@H]2C(CO)=CC[C@H]12 [GENIPIN] | 11.5 | 44.2 | 100 | 64.2 | 80 |  |
| CC1=C(/C=C/C(C)=C/C=C/C(C)=C/C(=O)O)C(C)(C)CCC1 [TRETINOIN] | 30 |  |  | 67 | 10 | 40 |
| COC(=O)C1=CO[C@@H](O[C@@H]2O[C@H](CO)[C@@H](O)[C@H](O)[C@H]2O)[C@H]2[C@@H]1C=C[C@@]2(O)CO [GARDENOSIDE] | 92.6 | 100 | 100 | 100 | 80 |  |
